Assays:
Trypanosoma cruzi [1] = assay: (§1) Inhibition of Trypanosoma cruzi trans-Sialidase; settings: concentration not given here
[2] = as §1
Trypanosoma cruzi [3] = assay: Inhibition of Trypanosoma cruzi N-terminus His-tagged trans-Sialidase using MuNANA as substrate at 1 mM after 10 mins by fluorometric analysis
Procedure, shortened: (§2)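 Recombinant His-tagged 70 kDa enzyme truncated of C-terminal repeats, retaining catalytic N-terminal domain. Triplicate wells: pH 7.4 phosphate buffer, enzyme and inhibitor (added as 4.0 or 2.0 mM solution, 1.0 or 0.5 mM final) preincubated 10 min at 26 °C; MuNANA added at 0.1 mM final. Released methylumbelliferone fluorescence (ex 360/em 460 nm) read after 10 min; percent inhibition.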

Trypanosoma cruzi [4] = assay: Inhibition of Trypanosoma cruzi N-terminus His-tagged trans-Sialidase using MuNANA as substrate at 0.5 mM after 10 mins by fluorometric analysis; procedure, shortened: as §2
Trypanosoma cruzi [5] = assay: Antitrypanosomal activity against Trypanosoma cruzi […] infected in monkey LLC-MK2 cells after 4 days by beta-galactosidase reporter gene assay; assay type: functional, organism-based; settings: LLC-MK2, 96 h
Procedure, shortened: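 LLC-MK2 cells in phenol-red-free RPMI with 10% FBS, 2×10^3/well, grown 24 h, then infected with 1×10^4 trypomastigotes of T. cruzi Tulahuen expressing E. coli β-galactosidase; compounds added 24 h later (0.5 mM–3.5 µM) for 4 days. Lysed with PBS/0.5% Triton X-100 containing 100 µM CPRG, 4 h at 37 °C, A570. Concentration giving 50% trypanocidal activity reported as IC50.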

[6] = Cytotoxicity against C57BL/6 mouse spleen cells assessed as cell death at 0.5 mM after 24 hrs by propidium iodide staining-based flow cytometric analysis; settings: 500 µM
Procedure, shortened: (§3)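 Spleen cells from C57BL/6 mice, red cells lysed 5 min (Tris-HCl pH 7.5/ammonium chloride), in RPMI 1640 with 10% FBS at 5×10^5 cells/well, exposed to a range of compound concentrations for 24 h at 37 °C. Tween 20 at 0.5% as death control. Stained with 10 µg/mL propidium iodide, read by flow cytometry.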

[7] = Cytotoxicity against C57BL/6 mouse spleen cells assessed as cell death at 250 to 780 uM mM after 24 hrs by propidium iodide staining-based flow cytometric analysis; settings: 7.8 µM, in the assay text read “250 to 7.8 uM” for “250 to 780 uM mM”; procedure, shortened: as §3
[8] = Cytotoxicity against C57BL/6 mouse spleen cells assessed as cell death at 500 to 780 uM mM after 24 hrs by propidium iodide staining-based flow cytometric analysis; settings: 7.8 µM, in the assay text read “500 to 7.8 uM” for “500 to 780 uM”; procedure, shortened: as §3
[9] = Binding affinity to Trypanosoma cruzi trans-Sialidase by surface plasmon resonance assay

Q: Which inhibition (Trypanosoma cruzi [1]) does the source give for CCCCCCCCO[C@@H]1O[C@H](COC)[C@H](O)[C@H](O)[C@H]1O here?
A: 75%

Q: Which IC50 [2] does the source give for Cc1ccc(S(=O)(=O)Nc2ccc(C(=O)/C=C/c3ccc(O)c(O)c3)cc2)cc1 here?
A: 0.9 µM

Q: What does the source list for CC(=O)N[C@H]1[C@H]([C@H](O)[C@H](O)CO)O[C@@](OCc2cn(C[C@H]3O[C@H](O)[C@H](O)[C@@H](O)[C@H]3O)nn2)(C(=O)O)C[C@@H]1O?
A: inhibition (Trypanosoma cruzi [3]): 91%; inhibition (Trypanosoma cruzi [4]): 30%; IC50 (Trypanosoma cruzi [5]): 260 µM; Activity [6]: 55%; Activity [7]: Non-toxic

Q: Which results are given for CC(=O)N[C@H]1[C@H]([C@H](O)[C@H](O)CO)O[C@@](OCc2cn([C@@H]3[C@@H](O)[C@@H](O)O[C@H](CO)[C@H]3O)nn2)(C(=O)O)C[C@@H]1O?
A: inhibition (Trypanosoma cruzi [3]): 67%; inhibition (Trypanosoma cruzi [4]): 1.5%; IC50 (Trypanosoma cruzi [5]): 726 µM; Activity [8]: Non-toxic

Q: Which Kd [9] does the source give for CC(=O)N[C@H]1[C@H]([C@H](O)[C@H](O)CO)O[C@@](CCCc2ccccc2)(C(=O)O)C[C@@H]1O here?
A: 160 µM

Q: Which IC50 (Trypanosoma cruzi [5]) does the source give for O=C(Cn1ccnc1[N+](=O)[O-])NCc1ccccc1 [BENZNIDAZOLE] here?
A: 125 µM

Q: Which IC50 [2] does the source give for Cc1ccc(S(=O)(=O)Nc2cccc(C(=O)/C=C/c3ccc(O)c(O)c3)c2)cc1 here?
A: 2.5 µM

Q: What does the source list for CC(=O)N[C@H]1[C@H]([C@H](O)[C@H](O)CO)O[C@@](OCc2cn([C@H]3[C@@H](O)[C@H](O)O[C@H](CO)[C@@H]3O)nn2)(C(=O)O)C[C@@H]1O?
A: inhibition (Trypanosoma cruzi [3]): 69%; inhibition (Trypanosoma cruzi [4]): 1.5%; IC50 (Trypanosoma cruzi [5]): > 2000 µM; Activity [8]: Non-toxic

Q: With O=c1c(O)c(-c2cc(O)c(O)c(O)c2)oc2cc(O)cc(O)c12 [MYRICETIN] as the compound, how does the IC50 [2] read?
A: 0.58 µM

Q: Which inhibition (Trypanosoma cruzi [1]) does the source give for CCCCCCCCO[C@@H]1O[C@H](CO)[C@H](O)[C@H](O)[C@H]1O here?
A: 84%

Q: Which inhibition (Trypanosoma cruzi [3]) does the source give for CC(=O)N[C@H]1[C@H]([C@H](O)[C@H](O)CO)O[C@@](OCc2cn([C@@H]3O[C@H](CO)[C@H](O)[C@H](O)[C@H]3O)nn2)(C(=O)O)C[C@@H]1O here?
A: 88%

Q: And the inhibition (Trypanosoma cruzi [4])?
A: 1.5%

Q: What about the IC50 (Trypanosoma cruzi [5]) of the same compound?
A: 475 µM

Q: And the Activity [6]?
A: > 80%

Q: Which inhibition (Trypanosoma cruzi [3]) does the source give for CO[C@H]1O[C@H](CO)[C@H](O)[C@H](OCc2cn(C(C(=O)O)C(C)O)nn2)[C@H]1O (some centres undefined) here?
A: 5%

Q: And the inhibition (Trypanosoma cruzi [4])?
A: 1.5%

Q: What about the IC50 (Trypanosoma cruzi [5]) of the same compound?
A: 369 µM

Q: What about the Activity [6] of the same compound?
A: > 80%

Q: With Cc1ccc(S(=O)(=O)N2c3ccccc3C(=O)C3=Cc4cc(O)c(O)c5c(O)c(O)cc(c45)C32)cc1 (centres undefined) as the compound, how does the IC50 [2] read?
A: 0.6 µM

Source: ChEMBL document CHEMBL1926571, “Design, synthesis and the effect of 1,2,3-triazole sialylmimetic neoglycoconjugates on Trypanosoma cruzi and its cell surface trans-sialidase” (Bioorg Med Chem, 2012)
